Test results reported in ChEMBL document CHEMBL4138058, “Design and synthesis of novel selective estrogen receptor degradation inducers based on the diphenylheptane skeleton” (Medchemcomm, 2017).
Active and inactive are the calls of the source. The calls are words filed in the database; no cut-off is given here.

Experiments:
[1] = biological target: T1, Estrogen receptor (Homo sapiens) (UniProt P03372); assay: Downregulation of ERalpha expression in human MCF7 cells at 1 uM after 6 hrs by Western blot method relative to beta-actin; type: cell-based
T1 sequence (whole entry): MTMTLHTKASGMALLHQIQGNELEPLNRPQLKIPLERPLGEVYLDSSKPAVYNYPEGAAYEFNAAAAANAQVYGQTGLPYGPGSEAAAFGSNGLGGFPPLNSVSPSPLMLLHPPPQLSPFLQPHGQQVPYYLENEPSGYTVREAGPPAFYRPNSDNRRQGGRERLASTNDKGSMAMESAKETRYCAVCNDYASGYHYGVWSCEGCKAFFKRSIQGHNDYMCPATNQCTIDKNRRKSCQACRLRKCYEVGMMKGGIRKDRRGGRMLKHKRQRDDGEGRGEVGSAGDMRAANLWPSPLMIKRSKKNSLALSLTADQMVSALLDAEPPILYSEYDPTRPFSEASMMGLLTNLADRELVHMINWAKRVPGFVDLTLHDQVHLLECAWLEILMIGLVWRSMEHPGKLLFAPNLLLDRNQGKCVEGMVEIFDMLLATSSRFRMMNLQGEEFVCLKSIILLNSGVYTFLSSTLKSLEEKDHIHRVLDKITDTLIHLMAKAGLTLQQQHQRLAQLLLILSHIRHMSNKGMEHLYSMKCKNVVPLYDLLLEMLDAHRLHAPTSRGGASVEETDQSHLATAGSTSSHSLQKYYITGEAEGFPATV
Outline: (§1)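 MCF-7 cells kept in DMEM with 10% FBS, kanamycin and 10 μg/mL insulin, then exposed to compounds for 6 h. Lysates made in SDS buffer (0.1 M Tris-HCl pH 8.0, 10% glycerol, 1% SDS), boiled, BCA-normalized and run on SDS-PAGE. Blots probed with anti-ERα, AR, AhR or VDR and β-actin or lamin B. Chemiluminescence quantified as target/loading-protein ratio; means ± S.E., n=3.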

[2] = biological target: T1, Estrogen receptor (Homo sapiens); assay: Downregulation of ERalpha expression in human MCF7 cells at 3 uM after 6 hrs by Western blot method relative to beta-actin; type: cell-based; outline: as §1
[3] = biological target: T1, Estrogen receptor (Homo sapiens); assay: Downregulation of ERalpha expression in human MCF7 cells at 10 uM after 6 hrs by Western blot method relative to beta-actin; type: cell-based; outline: as §1
[4] = biological target: T2, Estrogen receptor (Homo sapiens, UniProt P03372); assay: Displacement of Fluormone ES2 Green from full-length untagged human ERalpha expressed in insect cells after 2 hrs by fluorescence polarization assay
T2 sequence (P03372 whole entry): T1 sequence (whole entry)

[5] = biological target: T1, Estrogen receptor (Homo sapiens); assay: Displacement of Fluormone ES2 Green from full-length untagged human ERalpha expressed in insect cells at 1 uM after 2 hrs by fluorescence polarization assay
Outline: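 Competitive fluorescence polarization binding to ERα run with a commercial kit per manufacturer's instructions. Compounds taken from 10 mM DMSO stock. mP read at 470 nm excitation and 535 nm emission. Fraction bound correlated with mP and plotted against competitor concentration.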

[6] = biological target: T1, Estrogen receptor (Homo sapiens); assay: Antagonist activity at GAL4-fused human ERalpha LBD expressed in HEK293 cells assessed as inhibition of 17beta-estradiol-induced transcriptional activation at 10 uM after 16 to 20 hrs by luciferase reporter gene assay relative to control; type: cell-based
Outline: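 HEK293 cells grown in phenol red-free DMEM with 10% FBS at 37 °C, 5% CO2. Calcium phosphate co-transfection with GAL4-hERα LBD plasmid, MH100x4-tk-luciferase reporter and β-galactosidase normalization plasmid. Compounds added 8 h post-transfection with 0.3 nM 17β-estradiol; harvested 16–20 h later. Luciferase normalized to β-galactosidase; means of triplicate assays.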

Structure (SMILES)	Activity [1]	Activity [2]	Activity [3]	IC50 [4]	inhibition [5]	inhibition [6]
CCCCCCOc1ccc(C(CCC)(CCC)c2ccc(O)c(C)c2)cc1C	89%	95%	86%	168 nM	–	–
CCCCCCCCCCCCNCCOc1ccc(C(CCC)(CCC)c2ccc(O)c(C)c2)cc1C	93%	83%	68%	4.9 nM	–	–
CCCCCCCCOc1ccc(C(CCC)(CCC)c2ccc(O)c(C)c2)cc1C	105%	105%	105%	400 nM	–	–
CCCCCCCCCCOc1ccc(C(CCC)(CCC)c2ccc(O)c(C)c2)cc1C	118%	120%	106%	–	inactive	–
CCCC(CCC)(c1ccc(O)c(C)c1)c1ccc(OCC)c(C)c1	95%	96%	87%	40 nM	–	–
CCCC(CCC)(c1ccc(O)c(C)c1)c1ccc(OCCN)c(C)c1	145%	154%	150%	78 nM	–	–
CCCCCCNCCOc1ccc(C(CCC)(CCC)c2ccc(O)c(C)c2)cc1C	185%	185%	112%	78 nM	–	–
CCCCOc1ccc(C(CCC)(CCC)c2ccc(O)c(C)c2)cc1C	84%	82%	68%	87 nM	–	–

Next, values leading:

Activity [1]	Activity [2]	Activity [3]	IC50 [4]	inhibition [5]	inhibition [6]	Structure (SMILES)
111%	112%	69%	2.4 nM	–	–	CCCCCCCCNCCOc1ccc(C(CCC)(CCC)c2ccc(O)c(C)c2)cc1C
80%	79%	70%	7.3 nM	–	–	CCCC(CCC)(c1ccc(O)c(C)c1)c1ccc(O)c(C)c1
109%	115%	100%	313 nM	–	–	CCCC(CCC)(c1ccc(O)c(C)c1)c1ccc(OCCN(C)C)c(C)c1
128%	111%	96%	–	inactive	61%	CCCCCCCCCCCCOc1ccc(C(CCC)(CCC)c2ccc(O)c(C)c2)cc1C
92%	82%	70%	20 nM	–	–	CCCCCCCCCCCCCCCCNCCOc1ccc(C(CCC)(CCC)c2ccc(O)c(C)c2)cc1C
